We go through 46 compounds from ChEMBL document CHEMBL2417530, “Coumarin derivatives protect against ischemic brain injury in rats” (Eur J Med Chem, 2013).

Data set [1] can be described thus: Cytotoxicity against rat PC12 cells assessed as cell proliferation at 10 uM by MTT assay relative to control. To be noted: read-out: Activity. The format is cell-based, PC-12. Put shortly:
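PC12 cells were grown in DMEM with 5% FBS, 5% horse serum and 2 mM glutamine at 37 °C, 5% CO2. They were seeded at 5×10^3 cells/well for 24 h, then exposed to 10 µM compound in full medium. Viability was read by MTT (5 mg/mL, 4 h) at 570 nm as % of control absorbance; n = 3.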

The test system of another data set is PC-12. Kind of data set: Neuroprotective activity in rat PC12 cells assessed as attenuation of oxygen-glucose deprivation-induced cellular damage at 10 uM by MTT assay relative to control. Type of data set: functional. Put shortly: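 PC12 cells were seeded at 5×10^3/well for 24 h. OGD insult was low-glucose medium plus 5 mM sodium dithionite for 24 h, given together with 10 µM compound. MTT (5 mg/mL) was added for 4 h and absorbance read at 570 nm. Viability was expressed as % of full-medium control; n = 3.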
On the technique in general: Tetrazolium dyes change colour on reduction, which living cells bring about.

Turning to `Cc1c(N2CCN(S(=O)(=O)c3ccccc3)CC2)c(=O)oc2cc(O)cc(O)c12`, the viability at 10 µM in data set [1] came out at 97.4%. The Activity with PC-12 is 49.7%.
The like results for `CCOc1ccc2c(C)c(N3CCN(C)CC3)c(=O)oc2c1` were, in that order, 101% and 45.6%.
The like results for `Cc1c(N2CCNCC2)c(=O)oc2cc(O)cc(O)c12` were, in that order, 96.3% and 46.4%.
In the same order, the values of `Cc1c(N2CCN(C(=O)Nc3ccc(OC(F)(F)F)cc3)CC2)c(=O)oc2cc(O)cc(O)c12` are 99.5% and 48.7%.
For the compound `Cc1c(N2CCN(C)CC2)c(=O)oc2cc(O)cc(OCCNS(C)(=O)=O)c12`, the viability at 10 µM in data set [1] came to 103%. Also, in the data set on PC-12, the Activity is reported as 40.3%.
In the case of `Cc1c(N2CCN(C)CC2)c(=O)oc2cc(O)cc(OCCN)c12`, the viability at 10 µM in data set [1] worked out at 104%. Further, in the data set on PC-12, the Activity was determined as 49.2%.
The like results for `Cc1c(N2CCN(C(=O)/C=C/c3ccccc3)CC2)c(=O)oc2cc(O)cc(O)c12` were, in that order, 104% and 45.9%.
The like results for `Cc1c(N2CCN(C(c3ccc(F)cc3)c3ccc(F)cc3)CC2)c(=O)oc2cc(O)cc(O)c12` were, in that order, 102% and 47.8%.
With `CC(=O)Oc1cc(OC(C)=O)c2c(C)c(N3CCN(C)CC3)c(=O)oc2c1`, the viability at 10 µM in data set [1] came out at 102%. In the data set with PC-12, the Activity is recorded as 46.6%.
For `COc1ccc2c(C)c(N3CCN(C)CC3)c(=O)oc2c1`, in data set [1], the viability at 10 µM was found to be 100%. Besides, the Activity in the data set on PC-12 is recorded as 43.7%.
`CCCCCCCNC(=O)N1CCN(c2c(C)c3c(O)cc(O)cc3oc2=O)CC1`: the viability at 10 µM in data set [1] was found to be 99.3%. For the same compound, the Activity with PC-12 was 43.4%.
The like results for `Cc1c(N2CCN(C)CC2)c(=O)oc2cc3c(cc12)OCO3` were, in that order, 101% and 47.9%.
Regarding `C=CC(=O)N1CCN(c2c(C)c3c(O)cc(O)cc3oc2=O)CC1`, in data set [1], the viability at 10 µM turned out to be 98.5%. In addition, in the data set on PC-12, the Activity was determined as 48.3%.
In the same order, the values of `Cc1c(N2CCN(C)CC2)c(=O)oc2cc(O)cc(OCCNC(=O)OC(C)(C)C)c12` are 132% and 23.4%.
As for `Cc1c(N2CCN(C)CC2)c(=O)oc2cc(O)cc(OC3CCOC3)c12` (configuration not stated), the viability at 10 µM in data set [1] is 107%. In the data set on PC-12, the Activity is 52%.
`Cc1c(N2CCN(C)CC2)c(=O)oc2cc(OCCN3CCCC3)ccc12`: the viability at 10 µM in data set [1] stood at 104%. In the data set on PC-12, the Activity amounted to 44.9%.
Take `Cc1c(N2CCN(C(=O)Nc3ccc(C(C)C)cc3)CC2)c(=O)oc2cc(O)cc(O)c12`: the viability at 10 µM in data set [1] came to 97.3%. For the same compound, in the data set with PC-12, the Activity came out at 46.3%.
In the case of `CCC1CCC(Oc2ccc3c(C)c(N4CCN(C)CC4)c(=O)oc3c2)CC1` (configuration not stated), in data set [1], the viability at 10 µM amounted to 101%. Further, the Activity in the data set with PC-12 is given as 49.2%.
The like results for `Cc1c(N2CCN(C)CC2)c(=O)oc2cc(OCCc3cccs3)ccc12` were, in that order, 110% and 43.7%.
In the same order, the values of `CCC(CC)CN1CCN(c2c(C)c3c(O)cc(O)cc3oc2=O)CC1` are 102% and 49.5%.
In the same order, the values of `CCCCCCCCOc1cc(O)cc2oc(=O)c(N3CCN(C)CC3)c(C)c12` are 59.4% and 15.6%.
On to `Cc1c(N2CCN(C)CC2)c(=O)oc2cc(O)cc(OCCc3cccs3)c12`, for which the viability at 10 µM in data set [1] stood at 178%. Further, the Activity with PC-12 is recorded as 39.1%.
The like results for `Cc1c(N2CCN(C)CC2)c(=O)oc2cc(O)cc(OCc3ccccn3)c12` were, in that order, 116% and 44.2%.
Consider `Cc1c(N2CCN(Cc3cc4c(cc3Cl)OCO4)CC2)c(=O)oc2cc(O)cc(O)c12`, for which, in data set [1], the viability at 10 µM is 97.2%. Also, in the data set with PC-12, the Activity is on record as 44.6%.
Turning to `CC(=O)Nc1ccc(S(=O)(=O)N2CCN(c3c(C)c4c(O)cc(O)cc4oc3=O)CC2)cc1`, the viability at 10 µM in data set [1] was 98.1%. Further, the Activity in the data set on PC-12 was 44.5%.
The like results for `Cc1c(CCC(=O)N2CCN(C)CC2)c(=O)oc2cc(O)cc(O)c12` were, in that order, 97.5% and 46.1%.
Consider `Cc1c(N2CCN(C)CC2)c(=O)oc2cc(OCCN3CCCCC3)ccc12`, for which the viability at 10 µM in data set [1] is 95.4%. For the same compound, the Activity with PC-12 was determined as 45.3%.
Regarding `Cc1c(N2CCN(C)CC2)c(=O)oc2cc(O)cc(OC3CCCC3)c12`, the viability at 10 µM in data set [1] was 181%. Also, the Activity in the data set with PC-12 amounted to 33.8%.
In the same order, the values of `Cc1c(N2CCN(C(=O)NCc3ccccc3)CC2)c(=O)oc2cc(O)cc(O)c12` are 102% and 49.6%.
The like results for `COc1ccc(COc2ccc3c(C)c(N4CCN(C)CC4)c(=O)oc3c2)cc1` were, in that order, 136% and 44.2%.
Take `Cc1c(N2CCN(C)CC2)c(=O)oc2cc(O)cc(OCCCNC(=O)OC(C)(C)C)c12`: in data set [1], the viability at 10 µM turned out to be 153%. Also, the Activity in the data set on PC-12 is given as 15.8%.
On to `Cc1c(N2CCN(C)CC2)c(=O)oc2cc(OCCN3CCOCC3)ccc12`, for which the viability at 10 µM in data set [1] turned out to be 101%. The Activity in the data set with PC-12 is reported as 49.3%.
In the same order, the values of `CCOc1cc(O)cc2oc(=O)c(N3CCN(C)CC3)c(C)c12` are 167% and 33.9%.
The like results for `CCCCNC(=S)N1CCN(c2c(C)c3c(O)cc(O)cc3oc2=O)CC1` were, in that order, 103% and 48.9%.
For `Cc1c(N2CCN(C(=O)c3ccccc3)CC2)c(=O)oc2cc(O)cc(O)c12`, the viability at 10 µM in data set [1] came out at 100%. In the data set with PC-12, the Activity was 44.6%.
The like results for `Cc1c(N2CCN(C)CC2)c(=O)oc2cc(O)cc(OC(C)C)c12` were, in that order, 119% and 51.8%.
As for `Cc1c(N2CCN(C(=O)Nc3ccc(F)cc3)CC2)c(=O)oc2cc(O)cc(O)c12`, the viability at 10 µM in data set [1] is 104%. In addition, the Activity with PC-12 is 46.3%.
The like results for `Cc1c(N2CCN(C)CC2)c(=O)oc2cc(O)cc(O)c12` were, in that order, 107% and 52.7%.
For the compound `Cc1c(N2CCN(c3cccc(C(F)(F)F)c3)CC2)c(=O)oc2cc(O)cc(O)c12`, the viability at 10 µM in data set [1] amounted to 103%. Further, in the data set with PC-12, the Activity is 46.5%.
On to `Cc1c(N2CCN(C(=O)CCl)CC2)c(=O)oc2cc(O)cc(O)c12`, for which the viability at 10 µM in data set [1] was found to be 97.4%. The Activity in the data set on PC-12 was 48.1%.
For the compound `Cc1c(N2CCN(C)CC2)c(=O)oc2cc(O)cc(OCCCN)c12`, the viability at 10 µM in data set [1] came out at 107%. Besides, in the data set with PC-12, the Activity turned out to be 40.5%.
Turning to `Cc1c(N2CCN(C)CC2)c(=O)oc2cc(O)cc(OCc3nccs3)c12`, the viability at 10 µM in data set [1] came out at 108%. The Activity in the data set on PC-12 stood at 54.7%.
In the same order, the values of `Cc1c(N2CCN(C)CC2)c(=O)oc2cc(O)cc(OCCCCl)c12` are 197% and 36.3%.
In the same order, the values of `Cc1c(N2CCN(C)CC2)c(=O)oc2cc(O)cc(OCCN(C)C)c12` are 104% and 61.5%.
`Cc1c(N2CCN(C(=S)Nc3cccc(F)c3)CC2)c(=O)oc2cc(O)cc(O)c12`: the viability at 10 µM in data set [1] amounted to 101%. Also, the Activity in the data set on PC-12 was 48.8%.
As to `Cc1c(N2CCN(C)CC2)c(=O)oc2cc(O)ccc12`, the viability at 10 µM in data set [1] was determined as 99%. In addition, in the data set with PC-12, the Activity is listed as 44.8%.
